Reference: ChEMBL document CHEMBL4371041, “Synthesis and evaluation of thieno[3,2-d]pyrimidine derivatives as novel FMS inhibitors” (Bioorg Med Chem Lett, 2019)

Columns and labels:
[1] = Volume of distribution in CD-1 mouse at 3 mg/kg, iv; type: ADME, organism-based; settings: in vivo
[2] = biological target: RAF proto-oncogene serine/threonine-protein kinase (Homo sapiens, UniProt P04049, Y340D/Y341D); assay: Inhibition of recombinant human N-terminal GST-tagged c-RAF Y340D/Y341D double mutant (306 to 648 residues) expressed in baculovirus infected Sf21 insect cells using MEK1(K97R) as substrate in presence of [gamma-33P]-ATP or [gamma-32P]-ATP
[3] = biological target: Maternal embryonic leucine zipper kinase (Homo sapiens, UniProt Q14680); assay: Inhibition of recombinant human N-terminal GST-tagged MELK (1 to 340 residues) expressed in baculovirus infected Sf21 insect cells using KKLNRTLSFAEPG as substrate in presence of [gamma-33P]-ATP or [gamma-32P]-ATP
In short: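 Kinase panel of twenty-eight enzymes; IC50 values determined with ATP at the respective Km of each kinase.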

[4] = biological target: Epidermal growth factor receptor (Homo sapiens) (UniProt P00533); assay: Inhibition of recombinant human N-terminal GST-tagged EGFR (696 to end residues) expressed in baculovirus infected Sf21 insect cells at 1 uM using Angiotensin2 peptide as substrate in presence of [gamma-33P]-ATP or [gamma-32P]-ATP relative to control
[5] = system: RAF proto-oncogene serine/threonine-protein kinase (Homo sapiens), P04049 [Y340D,Y341D]; assay: Inhibition of recombinant human N-terminal GST-tagged c-RAF Y340D/Y341D double mutant (306 to 648 residues) expressed in baculovirus infected Sf21 insect cells at 1 uM using MEK1(K97R) as substrate in presence of [gamma-33P]-ATP or [gamma-32P]-ATP relative to control
[6] = biological target: Ephrin type-B receptor 4 (Homo sapiens) (UniProt P54760); assay: Inhibition of recombinant human N-terminal His6-tagged EphB4 (561 to end residues) expressed in baculovirus infected Sf21 insect cells using poly (Glu, Tyr) (4:1) as substrate in presence of [gamma-33P]-ATP or [gamma-32P]-ATP relative to control; settings: concentration not given here
Sequence of Ephrin type-B receptor 4 (Homo sapiens) (P54760 whole entry): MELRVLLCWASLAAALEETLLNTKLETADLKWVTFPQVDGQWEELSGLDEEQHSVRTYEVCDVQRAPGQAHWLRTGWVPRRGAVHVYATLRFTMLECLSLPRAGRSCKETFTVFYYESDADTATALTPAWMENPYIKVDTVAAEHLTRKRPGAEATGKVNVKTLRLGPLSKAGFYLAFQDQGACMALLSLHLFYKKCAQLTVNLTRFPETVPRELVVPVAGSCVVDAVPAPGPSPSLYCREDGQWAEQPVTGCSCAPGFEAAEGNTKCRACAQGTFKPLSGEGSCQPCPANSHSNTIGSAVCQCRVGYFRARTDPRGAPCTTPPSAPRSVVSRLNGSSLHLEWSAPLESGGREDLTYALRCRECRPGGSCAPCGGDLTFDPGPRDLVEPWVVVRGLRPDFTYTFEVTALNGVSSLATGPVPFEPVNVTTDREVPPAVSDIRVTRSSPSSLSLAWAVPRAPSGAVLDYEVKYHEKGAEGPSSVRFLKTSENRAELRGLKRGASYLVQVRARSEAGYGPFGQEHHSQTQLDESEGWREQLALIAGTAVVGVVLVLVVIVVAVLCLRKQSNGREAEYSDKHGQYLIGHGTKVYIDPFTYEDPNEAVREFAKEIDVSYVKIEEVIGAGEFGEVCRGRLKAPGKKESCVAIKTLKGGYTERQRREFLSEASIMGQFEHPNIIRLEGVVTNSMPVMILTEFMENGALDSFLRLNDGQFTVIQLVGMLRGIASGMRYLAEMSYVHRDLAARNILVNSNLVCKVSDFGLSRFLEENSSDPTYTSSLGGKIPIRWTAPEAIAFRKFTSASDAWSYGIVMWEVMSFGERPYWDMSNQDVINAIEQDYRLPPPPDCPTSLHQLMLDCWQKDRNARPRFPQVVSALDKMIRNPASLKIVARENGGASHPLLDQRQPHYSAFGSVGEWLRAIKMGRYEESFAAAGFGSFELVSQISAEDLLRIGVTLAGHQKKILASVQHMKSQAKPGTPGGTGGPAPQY

Sequence of RAF proto-oncogene serine/threonine-protein kinase (Homo sapiens), P04049 [Y340D,Y341D] (P04049 whole entry Y340D/Y341D, the tested form may be a part): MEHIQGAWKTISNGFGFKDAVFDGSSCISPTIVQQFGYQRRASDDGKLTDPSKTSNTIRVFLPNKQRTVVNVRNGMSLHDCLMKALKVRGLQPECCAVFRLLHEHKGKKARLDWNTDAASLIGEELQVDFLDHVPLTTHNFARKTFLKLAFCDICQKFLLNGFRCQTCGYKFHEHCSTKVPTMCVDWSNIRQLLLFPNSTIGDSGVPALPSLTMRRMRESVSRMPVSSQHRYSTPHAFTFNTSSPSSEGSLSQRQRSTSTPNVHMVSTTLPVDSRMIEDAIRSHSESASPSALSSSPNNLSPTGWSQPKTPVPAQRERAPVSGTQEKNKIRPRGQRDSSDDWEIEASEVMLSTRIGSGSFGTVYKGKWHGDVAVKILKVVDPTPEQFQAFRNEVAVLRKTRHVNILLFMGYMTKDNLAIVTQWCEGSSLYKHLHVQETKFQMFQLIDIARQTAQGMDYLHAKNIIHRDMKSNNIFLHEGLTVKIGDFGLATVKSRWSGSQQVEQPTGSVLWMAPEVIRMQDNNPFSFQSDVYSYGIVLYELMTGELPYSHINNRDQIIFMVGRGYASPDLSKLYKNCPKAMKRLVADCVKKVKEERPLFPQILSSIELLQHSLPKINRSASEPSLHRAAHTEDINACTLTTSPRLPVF
Sequence of RAF proto-oncogene serine/threonine-protein kinase (P04049 whole entry Y340D/Y341D, the tested form may be a part): as above
Sequence of Epidermal growth factor receptor (Homo sapiens) (P00533 whole entry, the tested form may be a part): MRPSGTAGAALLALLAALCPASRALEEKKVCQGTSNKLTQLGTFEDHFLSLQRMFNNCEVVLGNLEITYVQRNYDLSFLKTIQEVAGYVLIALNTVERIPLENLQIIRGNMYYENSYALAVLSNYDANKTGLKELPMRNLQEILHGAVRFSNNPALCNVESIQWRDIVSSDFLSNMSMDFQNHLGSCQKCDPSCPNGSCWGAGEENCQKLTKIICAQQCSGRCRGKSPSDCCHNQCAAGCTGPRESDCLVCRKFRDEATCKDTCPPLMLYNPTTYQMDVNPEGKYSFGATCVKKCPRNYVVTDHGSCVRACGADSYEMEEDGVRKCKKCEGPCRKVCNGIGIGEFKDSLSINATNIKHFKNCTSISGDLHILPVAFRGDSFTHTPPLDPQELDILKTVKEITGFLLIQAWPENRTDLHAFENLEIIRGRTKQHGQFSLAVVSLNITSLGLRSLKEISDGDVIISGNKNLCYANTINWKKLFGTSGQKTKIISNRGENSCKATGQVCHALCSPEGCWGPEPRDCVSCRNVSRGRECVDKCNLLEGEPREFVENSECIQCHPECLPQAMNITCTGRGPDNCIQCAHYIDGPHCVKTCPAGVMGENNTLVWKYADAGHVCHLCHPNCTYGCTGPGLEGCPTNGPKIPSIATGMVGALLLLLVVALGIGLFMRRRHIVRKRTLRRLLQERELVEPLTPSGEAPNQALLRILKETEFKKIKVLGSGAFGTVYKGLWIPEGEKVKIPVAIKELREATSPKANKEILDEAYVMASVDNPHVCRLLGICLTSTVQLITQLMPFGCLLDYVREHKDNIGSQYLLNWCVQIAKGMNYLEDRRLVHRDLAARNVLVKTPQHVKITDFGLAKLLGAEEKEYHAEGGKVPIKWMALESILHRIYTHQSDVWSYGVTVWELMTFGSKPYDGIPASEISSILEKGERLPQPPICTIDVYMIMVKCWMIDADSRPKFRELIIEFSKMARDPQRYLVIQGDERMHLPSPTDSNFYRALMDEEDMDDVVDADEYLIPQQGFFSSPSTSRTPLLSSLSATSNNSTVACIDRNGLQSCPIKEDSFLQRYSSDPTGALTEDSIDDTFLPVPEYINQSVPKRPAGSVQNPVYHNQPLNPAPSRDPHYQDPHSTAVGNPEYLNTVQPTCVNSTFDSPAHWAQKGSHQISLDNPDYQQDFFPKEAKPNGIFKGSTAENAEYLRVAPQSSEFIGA
Sequence of Maternal embryonic leucine zipper kinase (Q14680 whole entry, the tested form may be a part): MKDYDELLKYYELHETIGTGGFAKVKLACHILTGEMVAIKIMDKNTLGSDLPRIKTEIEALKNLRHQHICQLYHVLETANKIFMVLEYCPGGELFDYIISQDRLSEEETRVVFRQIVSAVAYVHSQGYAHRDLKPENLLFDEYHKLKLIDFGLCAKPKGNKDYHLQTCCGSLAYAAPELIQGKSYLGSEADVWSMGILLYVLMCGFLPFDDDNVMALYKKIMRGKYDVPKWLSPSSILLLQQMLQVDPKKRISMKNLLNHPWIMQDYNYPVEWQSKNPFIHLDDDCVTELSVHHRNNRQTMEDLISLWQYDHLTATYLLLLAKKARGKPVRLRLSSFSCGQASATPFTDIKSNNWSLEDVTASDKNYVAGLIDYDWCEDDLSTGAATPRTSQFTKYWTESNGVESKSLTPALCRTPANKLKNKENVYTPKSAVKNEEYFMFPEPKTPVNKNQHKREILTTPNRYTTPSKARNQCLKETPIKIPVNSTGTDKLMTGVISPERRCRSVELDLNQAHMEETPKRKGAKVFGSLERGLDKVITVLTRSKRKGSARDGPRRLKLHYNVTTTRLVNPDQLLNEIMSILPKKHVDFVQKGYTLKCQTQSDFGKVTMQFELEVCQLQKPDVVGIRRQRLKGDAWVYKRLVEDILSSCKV

`Cc1cccc(Cn2nc(C)c3c(NC(=O)c4csc5c(N)ncnc45)cccc32)n1` showed a Vd [1] of 2 L/kg, an IC50 [2] of 80 nM and an IC50 [3] of 258 nM. The inhibition [4] was -2%, the inhibition [5] was > 60% and the inhibition [6] was 2%.
